A selection: hits, their analogues and other compounds. The true share with any hit is near 2.6%.
ARFGAP1 inh – inhibits rat ARF GTPase activating protein 1; 360,000 compounds, 0.26% hits; inhibition, % at 16.5 µM; Arfgap1-stimulated ARF1 GTP hydrolysis, GDP FP detection;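 active means inhibition above a per-plate limit, mean inhibition of low control wells plus 3 SD, cut at about 25% in these data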;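 further: 0% = DMSO wells with enzyme and 100% = wells lacking Arfgap1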
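Material: truncated rat Arfgap1 GAP domain; Incubation: compound-enzyme preincubation 20 min, reaction 120 min, detection 60 min, 25 °C; Read-out: percent inhibition of Arfgap1-stimulated GTP hydrolysis; Technique: FP, GDP Alexa 633 tracer displaced from anti-GDP antibody, 620/688 nm; Controls: No-Arfgap1 wells (100%) versus DMSO full-reaction wells (0%); Replication: single well per compound.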
IMP-1 inh – blocks Pseudomonas aeruginosa IMP-1 metallo-beta-lactamase; AID 1556; purified IMP-1, nitrocefin hydrolysis, epi-absorbance fluorescence; inhibition, % at 5.6 µM; 290,000 compounds, 0.45% hits;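 active means inhibition above the mean plus 3 SD of all compounds in the same screening run, cut at about 4.5% in these data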;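 further: 0% = IMP-1 with DMSO and 100% = DMSO wells lacking enzyme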
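System – purified recombinant IMP-1 beta-lactamase · Input – IMP-1 dispensed at 0.2 nM · Timing – 15 min preincubation plus 25 min reaction at 25 °C · Signal – Epi-absorbance fluorescence, 480 nm excitation, 530 nm emission · Measure – percent IMP-1 inhibition derived from blank-referenced optical density · Controls – Enzyme-plus-DMSO low control, enzyme-free DMSO high control · Replication – singlicate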
VIM-2 inhibitor – inhibitors of Pseudomonas aeruginosa VIM-2 metallo-beta-lactamase. inhibition, % at 5.6 µM. purified VIM-2, nitrocefin hydrolysis, epi-absorbance fluorescence. 290,000 compounds, 0.89% hits;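 active means inhibition above the mean of all tested compounds plus 3 SD, cutoff set per screening run, cut at about 7.5% in these data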;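 further: red hydrolysis product quenches plate fluorescence so inhibitors raise well fluorescence; 0% = enzyme with DMSO and 100% = DMSO without enzyme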
ASAP1 inh – ASAP1 ArfGAP inhibition; ASAP1-stimulated ARF1 GTP hydrolysis, GDP FP detection; Q9ULH1; inhibition, % at 16.5 µM; 360,000 compounds, 0.19% hits; in the data active means inhibition above about 25%;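 further: 0% = vehicle with enzyme and substrate and 100% = no enzyme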
Target sequence (Q9ULH1 325-724 limits assumed): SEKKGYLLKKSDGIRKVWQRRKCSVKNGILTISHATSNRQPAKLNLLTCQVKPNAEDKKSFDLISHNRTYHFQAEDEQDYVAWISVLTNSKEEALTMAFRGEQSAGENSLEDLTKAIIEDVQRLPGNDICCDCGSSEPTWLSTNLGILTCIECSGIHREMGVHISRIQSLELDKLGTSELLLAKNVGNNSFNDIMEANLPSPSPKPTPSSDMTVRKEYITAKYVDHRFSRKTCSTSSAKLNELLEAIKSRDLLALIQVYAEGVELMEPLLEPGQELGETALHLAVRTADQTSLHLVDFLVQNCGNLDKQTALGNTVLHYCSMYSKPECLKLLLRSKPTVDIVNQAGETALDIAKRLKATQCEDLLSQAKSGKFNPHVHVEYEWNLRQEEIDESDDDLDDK
PHOSPHO1 inh – PHOSPHO1 (human) inhibition. inhibition, % at 13.3 µM. Q8TCT1. recombinant PHOSPHO1, absorbance phosphatase assay. 290,000 compounds, 1.1% hits; in the data active means inhibition above about 60%
Calb FLC – affects C. albicans growth with fluconazole | 300,000 compounds, 0.57% hits | C. albicans CaCi-2 + fluconazole, Alamar Blue growth, 48 h | growth inhibition, % (test concentration not listed);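 active means growth inhibition above about 58% in most replicates, limit read from the data, passing the limit was not always enough; inconclusive means exactly half the replicates above a set limit; inactive means most replicates below a set limit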;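 further: all wells also contain fluconazole at 8 µg/ml as a sub-toxic cotreatment; 0% = median of DMSO wells and 100% = median of geldanamycin control wells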
The depositor's hits bear a star; ? = inconclusive; . = no result shown.

SMILES	ARFGAP1 inh	IMP-1 inh	VIM-2 inhibitor	ASAP1 inh	PHOSPHO1 inh	Calb FLC
Cc1ccccc1-c1nnc(-c2ccccc2)o1	-1	-3	0	-6	19	-6
Cc1nc(SCC(=O)c2ccccc2)n[nH]1	8	-6	-2	3	98*	-6
O=C(CN1CCN(S(=O)(=O)c2ccc(F)cc2)CC1)NC1CCCC1	8	-3	-4	2	61*	-2
Cc1oc(-c2ccc(F)cc2)cc1-c1nn2c(-c3ccco3)nnc2s1	-4	-3	-3	9	.	.
Brc1ccccc1C1=Nn2c(nnc2-c2ccco2)SC1	-1	-2	8.0*	-15	32	-3
CCCCOc1ccc(C(=O)NNC(=S)NC(=O)CC)cc1	.	-3	-3	.	-30	87*
Cc1cc2oc(=O)cc(CN3CCCCC3)c2cc1C	-5	0	2	-2	36	0
N#Cc1ccc(-c2nc3ccccc3c(=O)n2O)cc1	-8	1	0	-1	.	-6
COCCNC(=S)Nc1ccc(Cl)c(Cl)c1	12	-2	-1	3	64*	3
O=C(N[C@@H](Cc1cccnc1)C(=O)N1CCC[C@H]1C(=O)NCc1ccccc1)c1ccc(Cl)cc1Cl	1	.	.	4	.	.
Nn1c(SCC(=O)Nc2ccc3c(c2)OCCO3)nnc1C(F)(F)F	-10	-2	-3	4	91*	-1
COc1ccc(NC(=O)CSc2nccn2-c2cccc(OC)c2)cc1	9	-1	-1	7	72*	-37
C[C@@H]1CN([C@H](C)CO)C(=O)c2cc(Br)cnc2O[C@H]1CN(C)C(=O)c1ccc(F)cc1	-7	.	.	-7	.	.
CCN1CCN(c2ccc(NC(=O)CCc3c(C)nc4c(-c5ccccc5)c(C)nn4c3C)cc2)CC1	5	4.9*	1	-8	-4	6
Oc1ccc(-c2c(C3=CCCCC3)sc3ccccc23)cc1	8	5.1*	0	10	4	-9
Cc1ccccc1CN1[C@@H](CC(C)C)COc2cc(Br)ccc2S1(=O)=O	1	.	.	-2	.	.
COc1cc(/C=C/C(=O)NCc2cccnc2)cc(OC)c1OC	10	0	-3	-4	-15	3
CC(=O)NC1N=C(C)N(c2ccccc2)C1=O (stereo unspecified)	21	-6	-2	13	100*	-1
COC(=O)c1c(-c2ccc(OC)cc2)c2c(c3c4cc(F)ccc4n(S(=O)(=O)c4ccc(C)cc4)c13)C(=O)N(C)C2	-5	.	.	0	.	.
O=C(O)c1ccccc1C(=O)NNc1ccc(F)cc1	-1	-2	-3	5	15	102*
O=C1C(Nc2ccc(O)cc2)=C/C(=N/S(=O)(=O)c2cccs2)c2ccccc21	9	-4	0	32*	48	28
O=C(Nc1ccc(Cl)c(C(F)(F)F)c1)C1CCCN(S(=O)(=O)c2cnc[nH]2)C1 (stereo unspecified)	20	6.6*	-2	1	6	5
CCC(C)[C@H](NC(=O)[C@@H]1CSC2c3ccccc3C(=O)N21)C(=O)N1CCCCC1 (stereo partly specified)	1	-2	-2	0	65*	0
COc1ccccc1-c1cc(C2CC2)nc(N)c1C#N	-2	2	0	9	-8	-21
CC(=O)c1cccc(Nc2c3c(nc4ccccc24)CCC3)c1	10	-1	10*	1	-3	4
SMILES	ARFGAP1 inh	IMP-1 inh	VIM-2 inhibitor	ASAP1 inh	PHOSPHO1 inh	Calb FLC
COC(=O)c1[nH]c2ccc(C)cc2c1NC(=O)CN1CCc2cc(OC)c(OC)cc2C1	5	-2	-1	13	69*	.
COc1ccc(CNS(=O)(=O)c2ccccc2Br)c(OC)c1	0	.	.	-2	.	.
COC(=O)c1ccccc1NC(=O)NCc1cccnc1	14	-2	0	-8	10	14
Cc1cc(Nc2cccc(C(F)(F)F)c2)cc(=O)n1-c1cccc(C(F)(F)F)c1	4	.	.	14	.	.
Fc1ccc(CN2CCN(c3ncc(Cc4ccccc4)cn3)CC2)c(Cl)c1	0	.	.	-2	.	.
Nc1ccccc1Sc1ccc(C(=O)c2ccccc2C(=O)O)cc1[N+](=O)[O-]	5	-3	-1	3	-19	8
